Test results reported in ChEMBL document CHEMBL4043205, “Picomolar inhibition of β-galactosidase (bovine liver) attributed to loop closure” (Bioorg Med Chem, 2017).
pIC50, pKi: −log10 of the molar value. Calls of active or inactive are those of the source. The rule behind the calls is not given here.

Experiments:
Beta-galactosidase [1] = target: T1, Beta-galactosidase (Bos taurus, UniProt Q58D55); test: Inhibition of bovine liver beta-galactosidase using 4-nitrophenyl-beta-D-galactopyranoside substrate measured over 240 mins at 10 mins intervals by UV/Vis spectroscopy
T1 sequence (Q58D55 whole entry): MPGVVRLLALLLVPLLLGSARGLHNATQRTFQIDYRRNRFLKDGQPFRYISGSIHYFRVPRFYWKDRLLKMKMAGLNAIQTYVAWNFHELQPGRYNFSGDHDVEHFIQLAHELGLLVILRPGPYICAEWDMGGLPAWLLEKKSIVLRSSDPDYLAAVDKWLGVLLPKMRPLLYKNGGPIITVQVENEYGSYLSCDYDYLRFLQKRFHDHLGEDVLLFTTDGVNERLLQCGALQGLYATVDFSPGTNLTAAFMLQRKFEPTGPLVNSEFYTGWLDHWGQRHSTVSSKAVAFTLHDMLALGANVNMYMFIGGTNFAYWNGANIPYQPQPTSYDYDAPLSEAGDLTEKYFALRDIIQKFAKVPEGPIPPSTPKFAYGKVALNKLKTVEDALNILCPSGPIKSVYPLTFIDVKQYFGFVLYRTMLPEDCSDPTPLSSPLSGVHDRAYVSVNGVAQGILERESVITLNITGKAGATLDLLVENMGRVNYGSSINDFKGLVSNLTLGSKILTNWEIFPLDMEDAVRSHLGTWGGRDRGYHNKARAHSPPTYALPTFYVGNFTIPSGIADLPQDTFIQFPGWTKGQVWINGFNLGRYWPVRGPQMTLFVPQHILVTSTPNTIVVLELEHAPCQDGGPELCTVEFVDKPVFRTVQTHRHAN
Outline: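 Bovine liver enzyme in 5 mM HEPES pH 7.50; 4-nitrophenyl-β-D-galactopyranoside mixed with 11 inhibitor dilutions (stocks 0.005–200 μM), equilibrated 30 °C 30 min, then enzyme added. Absorbance at 405 nm followed 240 min; final reads converted to percent inhibition against buffer control, plotted versus log inhibitor concentration; duplicates.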

Beta-galactosidase [2] = target: T1, Beta-galactosidase; test: Inhibition of bovine liver beta-galactosidase pre-incubated for 30 mins with 4-nitrophenyl-beta-D-galactopyranoside substrate before enzyme addition measured over 45 mins at 27 secs intervals by UV/Vis based spectroscopy
Outline: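 Bovine liver enzyme (stock aliquot thawed, diluted in 5 mM HEPES, kept on ice). Varied 4-nitrophenyl-β-D-galactopyranoside with fixed inhibitor, pH 7.50 HEPES, equilibrated 30 °C 30 min before enzyme; 405 nm read for 45 min. Initial rates via ε 13,300 M−1 cm−1, fitted Michaelis-Menten at ≥2 inhibitor levels; competitive Ki from K′m = Km(1+[I]/Ki); duplicates, Lineweaver-Burk check.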

[3] = Inhibition of Aspergillus oryzae beta-galactosidase using 2-chloro-4-nitrophenyl b-dgalactopyranoside substrate relative to control
[4] = Inhibition of Aspergillus oryzae beta-galactosidase using 2-chloro-4-nitrophenyl b-dgalactopyranoside substrate
[5] = target: T2, Beta-galactosidase (Bos taurus) (UniProt Q58D55); test: Competitive inhibition of bovine liver beta-galactosidase using 4-nitrophenyl-beta-D-galactopyranoside substrate measured over 240 mins at 10 mins intervals by UV/Vis spectroscopy based Lineweaver-Burk plot
T2 sequence (whole entry): T1 sequence (Q58D55 whole entry)

Aspergillus oryzae [6] = test: Inhibition of Aspergillus oryzae beta-galactosidase using 2-chloro-4-nitrophenyl b-dgalactopyranoside substrate by Eddie-Hofstee plot
[7] = target: T2, Beta-galactosidase (Bos taurus); test: Competitive inhibition of bovine liver beta-galactosidase using 4-nitrophenyl-beta-D-galactopyranoside substrate measured over 240 mins at 10 mins intervals by UV/Vis spectroscopy based Eddie-Hofstee plot
Aspergillus oryzae [8] = test: Inhibition of Aspergillus oryzae beta-galactosidase using 2-chloro-4-nitrophenyl b-dgalactopyranoside substrate by Lineweaver-Burk plot

Row | SMILES | pIC50 (Beta-galactosidase [1]) | pKi (Beta-galactosidase [2]) | pIC50 [3] | pKi [4] | Inhibition mode (qualitative, Lineweaver-Burk) [5] | inhibition activity (qualitative) (Aspergillus oryzae [6]) | competitive inhibition (qualitative call) [7] | inhibition activity (Aspergillus oryzae [8])
1 | OC[C@H]1N/C(=N\CC2CCCCC2)[C@H](O)[C@@H](O)[C@H]1O | 7.94 | 10.10 | 7.66 | 7.95 | Active | Active | Active | Active
2 | CCCCCCC/N=C1\N[C@H](CO)[C@H](O)[C@H](O)[C@H]1O | 7.62 | 9.96 | 6.97 | 7.97 | Active | Active | Active | Active
3 | OC[C@H]1N/C(=N\CC2CC2)[C@H](O)[C@@H](O)[C@H]1O | < 5.85 | 9.41 | 7.44 | 8.02 | Active | Active | Active | Active
4 | OC[C@H]1N/C(=N\CC2CCCCCC2)[C@H](O)[C@@H](O)[C@H]1O | 7.34 | 9.80 | 7.44 | 8.20 | Active | Active | Active | Active
5 | COc1ccc(C/N=C2\N[C@H](CO)[C@H](O)[C@H](O)[C@H]2O)cc1 | 7.58 | 9.92 | 6.82 | 7.77 | Active | Active | Active | Active
6 | OC[C@H]1N/C(=N\Cc2ccc(C(F)(F)F)cc2)[C@H](O)[C@@H](O)[C@H]1O | 7.82 | 9.80 | 6.91 | 7.80 | Active | Active | Active | Active
7 | CCCCCCCCCCCNC1=N[C@H](CO)[C@H](O)[C@H](O)[C@H]1O | 7.37 | 9.62 | 7.47 | 7.32 | Active | Active | Active | Active
8 | CCCCC(CC)CNC1=N[C@H](CO)[C@H](O)[C@H](O)[C@H]1O (stereo partly drawn) | 7.67 | 9.74 | 7.44 | 8.11 | Active | Active | Active | Active
9 | CO[C@@H]1[C@H](O)[C@@H](O)C(NCc2ccc(C)cc2)=N[C@@H]1CO | 5.04 | 6.08 | 4.39 | 5.85 | Active | Active | Active | Active
10 | CCC/N=C1\N[C@H](CO)[C@H](O)[C@H](O)[C@H]1O | 5.99 | 9.49 | 6.65 | 6.83 | Active | Active | Active | Active
11 | O=C1N[C@H](CO)[C@H](O)[C@H](O)[C@H]1O | 5.06 | 5.57 | < 4.30 | 6.21 | Active | Active | Active | Active
12 | OC[C@H]1N/C(=N\C2CCCCC2)[C@H](O)[C@@H](O)[C@H]1O | < 6.00 | 8.63 | 5.31 | 6.22 | Active | Active | Active | Active
13 | Cc1ccc(C/N=C2\N[C@H](CO)[C@H](O)[C@H](O)[C@H]2O)cc1 | 7.24 | 10.15 | 7.44 | 8.10 | Active | Active | Active | Active
14 | Cc1ccccc1C/N=C1\N[C@H](CO)[C@H](O)[C@H](O)[C@H]1O | 6.93 | 9.70 | 6.21 | 7.63 | Active | Active | Active | Active
15 | OC[C@H]1N/C(=N\Cc2ccccc2F)[C@H](O)[C@@H](O)[C@H]1O | 7.37 | 9.64 | 6.93 | 7.79 | Active | Active | Active | Active
16 | OC[C@H]1N/C(=N\C2CC2)[C@H](O)[C@@H](O)[C@H]1O | < 6.00 | 9.49 | 6.43 | 7.50 | Active | Active | Active | Active
17 | Cc1cccc(C/N=C2\N[C@H](CO)[C@H](O)[C@H](O)[C@H]2O)c1 | 7.79 | 9.96 | 6.88 | 7.53 | Active | Active | Active | Active
18 | OC[C@H]1N/C(=N\Cc2cccc(F)c2)[C@H](O)[C@@H](O)[C@H]1O | 8.03 | 9.89 | 6.94 | 7.69 | Active | Active | Active | Active
19 | Cc1ccc(CNC2=N[C@H](CO)[C@H](O)[C@H](O)C2)cc1 | 6.07 | 9.22 | 4.48 | 5.62 | Active | Active | Active | Active
20 | OC[C@H]1N/C(=N\Cc2ccc(F)cc2)[C@H](O)[C@@H](O)[C@H]1O | 8.04 | 9.72 | 6.48 | 8.00 | Active | Active | Active | Active
21 | OC[C@H]1N/C(=N\CCCc2ccccc2)[C@H](O)[C@@H](O)[C@H]1O | 7.38 | 10.22 | 7.44 | 8.07 | Active | Active | Active | Active
